Published values collected from several papers.
Compare with care: the assays were run in different laboratories.
RPS6KA3: Ribosomal protein S6 kinase alpha-3 (RPS6KA3, Homo sapiens, UniProt P51812)
RPS6KA3 N-terminal kinase domain: Ribosomal protein S6 kinase alpha-3, N-terminal kinase domain (RPS6KA3, Homo sapiens, UniProt P51812)
RPS6KA3 C-terminal kinase domain: Ribosomal protein S6 kinase alpha-3, C-terminal kinase domain (RPS6KA3, Homo sapiens, UniProt P51812)

SMILES	target	test	system	setting	endpoint	value
Cn1cncc1C1=CN(c2ncnc3[nH]cnc23)CCS1	RPS6KA3	enzyme activity, inhibitor, radiometric		2 µM	inhibition	66%
COc1cc(/C=C/C(=O)CC(=O)/C=C/c2ccc(O)c(OC)c2)ccc1O	RPS6KA3	enzyme activity, inhibitor		1 µM	activity vs control	66%
N[C@@H]1CCN(c2nccc(-c3cnn4ncccc34)n2)C1	RPS6KA3 N-terminal kinase domain	binding, competition with immobilised ligand		1 µM	remaining binding	100%
Cc1ccc(C(=O)Nc2ccc(CN3CCN(C)CC3)c(C(F)(F)F)c2)cc1C#Cc1cnc2cccnn12	RPS6KA3	enzyme activity, inhibitor		23.5 nM	activity vs control	82%
FC(F)c1nc2ccccc2n1-c1nc(N2CCOCC2)nc(N2CCOCC2)n1	RPS6KA3	enzyme activity, inhibitor		10 µM	remaining activity	83%
Nc1ncnc2occ(-c3ccc(NC(=O)Nc4cc(C(F)(F)F)ccc4F)cc3)c12	RPS6KA3 C-terminal kinase domain	cell-free assay, inhibitor		20 µM	remaining signal	100%
CC1CCCN1c1nccc(-c2cnn3ncccc23)n1 (stereo not drawn)	RPS6KA3 N-terminal kinase domain	binding, competition with immobilised ligand		1 µM	remaining binding	100%
C[C@@H]1CCN(C(=O)CC#N)C[C@@H]1N(C)c1ncnc2[nH]ccc12	RPS6KA3	cell-free assay, inhibitor		0.5 µM	remaining signal	97%
Cc1cnc(NC2CCOCC2)nc1-n1cnc(C(=O)NC(CN)c2cc(F)cc(Cl)c2)c1 (stereo not drawn)	RPS6KA3	enzyme activity, inhibitor, radiometric		1 µM	remaining activity	21%
CC/C(=N\NC(=O)NCc1cccc(O)c1)c1ccc(O)c(C)c1O	RPS6KA3	enzyme activity, inhibitor		0.1 µM	inhibition	79.5%
CCCS(=O)(=O)Nc1ccc(F)c(C(=O)c2c[nH]c3ncc(-c4ccc(Cl)cc4)cc23)c1F	RPS6KA3	enzyme activity, inhibitor		1 µM	inhibition	< 10%
O=C(Nc1cnn(-c2csc(C(=O)NC3COC3)c2)c1)Nc1ccccc1Cl	RPS6KA3	enzyme activity, inhibitor		5 µM	remaining activity	101%
CNc1cc(Oc2cc(C(=O)Nc3cc(N4CCN(C)CC4)cc(C(F)(F)F)c3)ccc2C)ncn1	RPS6KA3 C-terminal kinase domain	target engagement in cells, inhibitor, chemoproteomics	Huh-7	1 µM	inhibition	-50.6%
CN(C)c1nccc(-c2cnc3ncccn23)n1	RPS6KA3 N-terminal kinase domain	binding, competition with immobilised ligand		1 µM	remaining binding	70%
Cc1ccc(Nc2nccc(N(C)c3ccc4c(C)n(C)nc4c3)n2)cc1S(N)(=O)=O	RPS6KA3	enzyme activity, inhibitor		10 µM	inhibition	56%
CC(C)(C)C(=O)c1sc(NC2CCCCC2)nc1N	RPS6KA3	enzyme activity, inhibitor		10 µM	remaining activity	104%
C[C@@H]1CCN(c2nccc(-c3cnn4ncccc34)n2)C1	RPS6KA3 C-terminal kinase domain	binding, competition with immobilised ligand		1 µM	remaining binding	98%
CCCCNc1ncc2c(-c3ccc(F)cc3)nn(C[C@H]3CC[C@H](N)CC3)c2n1	RPS6KA3 N-terminal kinase domain	target engagement in cells, inhibitor, chemoproteomics		20 mM	inhibition	32.6%
COc1cc2ncnc(Nc3ccc(Oc4ccccc4)cc3C)c2cc1OC	RPS6KA3	enzyme activity, inhibitor		1 µM	inhibition	-8%
COCCOc1nc(-c2ccc(Cl)nc2)nc2c1CN(C(=O)c1ncn3ccccc13)CC2	RPS6KA3 N-terminal kinase domain	cell-free assay, competition with immobilised ligand		0.1 µM	remaining binding	100%
Clc1ccc(Nc2nnc(Cc3ccncc3)c3ccccc23)cc1	RPS6KA3	cell-free assay		0.5 µM	remaining signal	101%

SMILES	target	test	system	setting	endpoint	value
Nc1nc(Nc2ccccc2)sc1C(=O)c1c(F)cccc1F	RPS6KA3	enzyme activity, inhibitor		10 µM	remaining activity	38%
CN(c1nccc(-c2cnn3ncccc23)n1)C1CC1	RPS6KA3 C-terminal kinase domain	binding, competition with immobilised ligand		1 µM	remaining binding	100%
CC1=C(C#N)[C@@H](c2ccc3[nH]nc(C)c3c2)C(C#N)=C(c2ccc(Cl)cc2)N1	RPS6KA3 C-terminal kinase domain	cell-free assay, competition with immobilised ligand		1 µM	remaining binding	86.2%
COc1cc2ncnc(Nc3ccc(F)c(Cl)c3)c2cc1OCCCN1CCOCC1	RPS6KA3	cell-free assay		0.5 µM	remaining signal	100%
C[C@H](NC(=O)c1cnc2n1[C@](C)(Cc1ccc(C#N)cc1)C(=O)N2c1cc(Cl)c(F)c(Cl)c1)C(=O)NC1(c2ccccn2)CC1	RPS6KA3 C-terminal kinase domain	cell-free assay, competition with immobilised ligand		1 µM	remaining binding	100%
CC(C)(C)c1nc(-c2cccc(NS(=O)(=O)c3c(F)cccc3F)c2F)c(-c2ccnc(N)n2)s1	RPS6KA3	enzyme activity, inhibitor, radiometric		1 µM	remaining activity	77%
Cc1cc(NC(=O)c2cccc3cc(-c4cccc5[nH]nc(N)c45)ccc23)ccc1F	RPS6KA3	enzyme activity, inhibitor		0.1 µM	activity vs control	131%
CN(C)C1CCN(CC#Cc2nn(C3CCCC3)c3nc(NCc4ccccc4)ncc23)C1 (stereo not drawn)	RPS6KA3	enzyme activity, inhibitor, FRET		0.1 µM	inhibition	5%
CCOCCn1cc(C(=O)Nc2ccc(-n3nc(-c4cccnc4)cc3C(F)(F)F)cn2)ccc1=O	RPS6KA3 C-terminal kinase domain	cell-free assay, competition with immobilised ligand		1 µM	remaining binding	87%
O=C1Nc2ccc(Cl)cc2C1=Cc1cc(Cl)c(O)c(Cl)c1	RPS6KA3	cell-free assay		0.5 µM	remaining signal	96%
CCN(CC)c1ccc(C2=NNC(=O)CC2C)cc1[N+](=O)[O-] (stereo not drawn)	RPS6KA3	enzyme activity, inhibitor		10 µM	remaining activity	100%
COc1cc(Nc2cnc(C#N)c(O[C@H](C)CN(C)C)n2)ncc1-c1cnn(C)c1	RPS6KA3	enzyme activity, inhibitor, radiometric		1 µM	remaining activity	9%
O=C(Nc1cnn(-c2csc(C(=O)NC3COC3)c2)c1)Nc1c(F)cccc1Cl	RPS6KA3	enzyme activity, inhibitor		5 µM	remaining activity	79.9%
COc1ccc2c(O[C@@H]3C[C@H]4C(=O)N[C@]5(C(=O)O)CC5/C=C\CCCCC[C@H](NC(=O)OC5CCCC5)C(=O)N4C3)cc(-c3csc(NC(=O)C(C)C)n3)nc2c1C (stereo partly drawn)	RPS6KA3 N-terminal kinase domain	cell-free assay, competition with immobilised ligand		1 µM	remaining binding	100%
CNC(=O)c1cc(Oc2ccc(NC(=O)Nc3ccc(Cl)c(C(F)(F)F)c3)cc2)ccn1	RPS6KA3	enzyme activity, inhibitor		10 µM	inhibition	46%
C[C@H](c1ccc(F)cc1)N(Cc1cccc(C(=O)O)c1)C(=O)c1cnc2ccccc2c1	RPS6KA3 C-terminal kinase domain	cell-free assay, competition with immobilised ligand		1 µM	remaining binding	89%
FC(F)(F)Oc1cccc(-c2cnc3ccc(-c4ccncc4)nn23)c1	RPS6KA3	enzyme activity, inhibitor, radiometric		5 µM	activity vs control	98%
COc1ccc2c(c1)O[C@@H](c1ccc(OC)c(OC)c1)C[C@H]2NC(=O)C1(c2ccc3c(c2)OC(F)(F)O3)CC1	RPS6KA3 C-terminal kinase domain	cell-free assay, competition with immobilised ligand		1 µM	remaining binding	100%
CN(CCCC(F)(F)F)c1nccc(-c2cnn3ncccc23)n1	RPS6KA3 N-terminal kinase domain	binding, competition with immobilised ligand		1 µM	remaining binding	100%
CCCOc1ccc([C@H]2[C@H](C(=O)O)[C@@H](c3ccc4c(c3)OCO4)CN2CC(=O)Nc2c(CC)cccc2CC)cc1	RPS6KA3 C-terminal kinase domain	cell-free assay, competition with immobilised ligand		1 µM	remaining binding	73%
CCOc1cc(-c2nncn2C)ccc1Nc1ncc2cc(C)nc(NCC(C)(C)C)c2n1	RPS6KA3	enzyme activity, inhibitor, FRET		1 µM	inhibition	18%
